Data published in ChEMBL document CHEMBL1124174, “Substituted benzamides. 1. Potential nondopaminergic antagonists of chemotherapy-induced nausea and emesis” (J Med Chem, 1988).

Assays:
[1] = target: D(2) dopamine receptor (Rattus norvegicus) (UniProt P61169); test: In vivo antagonistic activity against dopamine D2 receptor was measured as catalepsy in rat when administered subcutaneously; assay type: functional, organism-based
How it was run: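 Male Long Evans rats (275 g) received graded sc doses in dilute aqueous HCl (pH 4.5-5.5). They were observed 180 min for catalepsy, scored when the animal stayed stationary ≥15 s on a four-cork template.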

Mustela putorius furo [2] = test: In vivo antagonism of cisplatin-induced emesis in ferret measured as percentage protection for twice the dose of 3 mg/kg and in 3 ferrets; assay type: functional
How it was run: (§1)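 Nonfasted castrated male Fitch ferrets (1–1.5 kg) had jugular catheters implanted ≥48 h earlier under anesthesia. Compounds or saline were given iv twice, 5 min before and 90 min after cisplatin (12 mg/kg iv; 12 mg/mL in warm 0.9% saline). Emesis was observed up to 4 h; events within 1 min counted as one episode. Results were given as mean emetic episodes and % protection versus a pooled historical/concurrent control. t test versus saline.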

Canis familiaris [3] = test: In vivo antagonism of cisplatin-induced emesis in dog measured as emetic episodes, twice the dose of 6 mg/kg in 3 dogs; assay type: functional, Canis lupus familiaris
How it was run: (§2)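 Nonfasted mature male or female beagles received test compound or saline sc twice, 30 min before and 120 min after cisplatin (3 mg/kg iv; 3 mg/mL in warm 0.9% saline, used at once). Emesis observed up to 5 h. Emetic episode = expulsion of stomach content; events within 2 min counted as one. Protection calculated against a dynamic control (historical mean pooled with concurrent saline control).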

[4] = target: D(2) dopamine receptor (Rattus norvegicus) (UniProt P61169); test: In vivo antagonism activity against D2 receptor was measured as stereotypy in rat when administered subcutaneously; assay type: functional, organism-based
How it was run: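 Male Long Evans rats (275 g) were dosed sc in dilute aqueous HCl (pH 4.5-5.5) 30 min before apomorphine (1 mg/kg sc).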

Mustela putorius furo [5] = test: In vivo antagonism of cisplatin-induced emesis in ferret measured as emetic episodes, twice the dose of 3 mg/kg and in 3 ferrets; assay type: functional; how it was run: as §1
[6] = target: D(2) dopamine receptor (Canis lupus familiaris) (UniProt Q9GJU1); test: In vivo antagonism activity against dopamine D2 receptor was measured as emesis in dog when administered subcutaneously; assay type: functional, organism-based
Canis familiaris [7] = test: In vivo antagonism of cisplatin-induced emesis in dog measured as percentage protection for twice the dose of 6 mg/kg in 3 dogs; assay type: functional, Canis lupus familiaris; how it was run: as §2
Canis familiaris [8] = test: In vivo antagonism of cisplatin-induced emesis in dog measured as emetic episodes, twice the dose of 6 mg/kg in 2 dogs; assay type: functional, Canis lupus familiaris
How it was run: (§3)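 Nonfasted mature male or female beagles were dosed sc twice, 30 min before and 120 min after cisplatin (3 mg/kg iv; 3 mg/mL in warm 0.9% saline, used immediately). Emesis was observed up to 5 h; events within 2 min counted as one episode. Results were given as mean emetic episodes and % protection versus a dynamic control (historical and concurrent saline means pooled). t test versus saline.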

Mustela putorius furo [9] = test: In vivo antagonism of cisplatin-induced emesis in ferret measured as percentage protection for twice the dose of 31 mg/kg and in 3 ferrets; assay type: functional; details: dose 1 mg/kg; in the assay text read “1 mg/kg” for “31 mg/kg”; how it was run: as §1
Canis familiaris [10] = test: In vivo antagonism of cisplatin-induced emesis in dog measured as emetic episodes, twice the dose of 3 mg/kg in 2 dogs; assay type: functional, Canis lupus familiaris; how it was run: as §3
Canis familiaris [11] = test: In vivo antagonism of cisplatin-induced emesis in dog measured as percentage protection for twice the dose of 6 mg/kg in 2 dogs; assay type: functional, Canis lupus familiaris; how it was run: as §3
D(2) dopamine receptor = D(2) dopamine receptor (Rattus norvegicus, UniProt P61169); test: In vitro antagonistic activity against Dopamine receptor D2 was evaluated for the inhibition of [3H]spiperone binding
How it was run: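 Rat striatal membranes were prepared by differential centrifugation in 50 mM Tris pH 7.4 at 4 °C. Membrane protein (10 mg) was incubated 15 min at 37 °C with 0.1 nM [3H]spiperone and varying competitor concentrations. Buffer: 50 mM Tris HCl pH 7.5, 0.1% ascorbic acid, pargyline, 120 mM NaCl, 5 mM KCl, 2 mM CaCl2, 1 mM MgCl2. (+)-Butaclamol defined nonspecific binding. Bound ligand was collected by filtration and scintillation counted. IC50 by log-logit regression.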

Canis familiaris [12] = test: In vivo antagonism of cisplatin-induced emesis in dog measured as percentage protection for twice the dose of 3 mg/kg in 2 dogs; assay type: functional, Canis lupus familiaris; how it was run: as §3
Mustela putorius furo [13] = test: In vivo antagonism of cisplatin-induced emesis in ferret measured as emetic episodes, twice the dose of 1 mg/kg and in 3 ferrets; assay type: functional; how it was run: as §1
Mustela putorius furo [14] = test: in vivo antagonism of cisplatin-induced emesis in ferret measured as emetic episodes, twice the dose of 3 mg/kg and in 3 ferrets; assay type: functional
How it was run: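 Nonfasted castrated male Fitch ferrets (1–1.5 kg) carried jugular vein catheters implanted at least 48 h earlier under general anesthesia. Test compound or saline was given iv twice, 5 min before and 90 min after cisplatin (12 mg/kg iv; 12 mg/mL in warm saline). Emesis was watched for 4 h, with events within 1 min counted as one episode. % protection is relative to a pooled historical-plus-concurrent control, with t test versus saline.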

Mustela putorius furo [15] = test: In vivo antagonism of cisplatin-induced emesis in ferret measured as emetic episodes, twice the dose of mg/kg and in 3 ferrets; assay type: functional; how it was run: as §1
Mustela putorius furo [16] = test: In vivo antagonism of cisplatin-induced emesis in ferret measured as percentage protection for twice the dose of 1 mg/kg and in 3 ferrets; assay type: functional; how it was run: as §1

Sequence of D(2) dopamine receptor (Rattus norvegicus) (P61169 whole entry): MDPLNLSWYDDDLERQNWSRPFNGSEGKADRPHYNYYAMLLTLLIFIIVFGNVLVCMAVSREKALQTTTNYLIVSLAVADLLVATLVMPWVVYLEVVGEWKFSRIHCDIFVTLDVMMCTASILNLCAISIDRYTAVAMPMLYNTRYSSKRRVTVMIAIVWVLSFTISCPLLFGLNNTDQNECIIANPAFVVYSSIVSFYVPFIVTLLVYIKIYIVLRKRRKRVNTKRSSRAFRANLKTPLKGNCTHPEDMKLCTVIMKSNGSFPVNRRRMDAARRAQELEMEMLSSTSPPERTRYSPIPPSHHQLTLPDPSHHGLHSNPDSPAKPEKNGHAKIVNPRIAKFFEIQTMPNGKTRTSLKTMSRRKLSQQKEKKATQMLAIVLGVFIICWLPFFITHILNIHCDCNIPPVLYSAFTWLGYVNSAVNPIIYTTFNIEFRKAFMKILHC
Sequence of D(2) dopamine receptor (Canis lupus familiaris) (Q9GJU1 whole entry): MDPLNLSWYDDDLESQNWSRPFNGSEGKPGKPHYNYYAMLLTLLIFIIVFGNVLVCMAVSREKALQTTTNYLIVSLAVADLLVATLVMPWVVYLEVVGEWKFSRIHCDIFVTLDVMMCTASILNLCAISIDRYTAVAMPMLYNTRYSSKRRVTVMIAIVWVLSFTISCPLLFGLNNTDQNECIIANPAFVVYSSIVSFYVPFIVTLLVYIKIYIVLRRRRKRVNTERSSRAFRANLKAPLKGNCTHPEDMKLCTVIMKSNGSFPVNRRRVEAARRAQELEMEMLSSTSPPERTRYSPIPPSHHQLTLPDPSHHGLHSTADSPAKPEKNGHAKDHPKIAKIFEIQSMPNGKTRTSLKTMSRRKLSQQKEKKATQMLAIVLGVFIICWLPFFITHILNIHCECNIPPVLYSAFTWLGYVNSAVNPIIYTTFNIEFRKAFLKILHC
Sequence of D(2) dopamine receptor (P61169 whole entry): as the sequence (P61169 whole entry) above

| Compound | ED50 [1] | Protection (Mustela putorius furo [2]) | Emetic episodes (Canis familiaris [3]) | ED50 [4] | Emetic episodes (Mustela putorius furo [5]) | ED50 [6] | Protection (Canis familiaris [7]) | Emetic episodes (Canis familiaris [8]) | Protection (Mustela putorius furo [9]) | Emetic episodes (Canis familiaris [10]) | Protection (Canis familiaris [11]) | IC50 (D(2) dopamine receptor) | Protection (Canis familiaris [12]) | Emetic episodes (Mustela putorius furo [13]) | Emetic episodes (Mustela putorius furo [14]) | Emetic episodes (Mustela putorius furo [15]) | Protection (Mustela putorius furo [16]) |
| --- | --- | --- | --- | --- | --- | --- | --- | --- | --- | --- | --- | --- | --- | --- | --- | --- | --- |
| O=c1[nH]c2ccccc2n1CCCN1CCC(n2c(=O)[nH]c3cc(Cl)ccc32)CC1 [DOMPERIDONE] | > 40 mg/kg | 50% | 9.7 | > 40 mg/kg | 3.3 | 0.08 mg/kg | 30% |  |  |  |  |  |  |  |  |  |  |
| C#CCOc1cc(N)c(Cl)cc1C(=O)NCCN(CC)CC | > 40 mg/kg | 50% |  | > 40 mg/kg | 3.3 | > 1 mg/kg |  | 2 | 40% | 3.5 | 73% | > 1 µM | 72% | 4.3 |  |  |  |
| CCN(CC)CCNC(=O)c1cc(Cl)c(N)cc1OCC(C)OC (configuration not stated) | > 40 mg/kg | 86% |  | > 40 mg/kg |  | > 3 mg/kg |  |  |  |  |  | > 1 µM |  |  | 1 | 3 | 57% |
